This is an account of results in article PMC3145007 (Journal of the American Chemical Society, 2011).

In general, IC50 refers to the point on the concentration scale where inhibition reaches its midpoint.

Series [1] concerns the target T1, PREPL (Mus musculus, UniProt Q8C167). The series can be described thus: MUGB. The format is biochemical.
Series [2] deals with T1, PREPL. The series can be described thus: competitive gel-based ABPP in PREPL-spiked mouse brain proteome. Type of series: biochemical. The following applies: 50 μM inhibitor, brain proteome 1 mg/mL spiked with 40 nM PREPL, FP-Rh. The procedure, abridged: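 Brain proteome diluted to 1 mg/mL in PBS pH 7.4 and spiked with recombinant His-tagged mouse PREPL (E. coli-expressed, Ni-IMAC purified), with Pluronic at 0.01% final. Test compound or DMSO preincubated 30 min at room temperature. FP-Rh at 0.5 μM final for 15 min, then SDS-loading-buffer quench. Samples run on 10% SDS-PAGE, scanned in-gel for fluorescence, and PREPL bands quantified for labeling extent.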

Series [3] can be described thus: in vivo distribution of PREPL inhibitor to brain by LC-MS/MS. The following applies: mouse, 1 mg/kg intraperitoneal, 30 minutes, brain extract, MRM.
For series [4], the target named is T1, PREPL. The series can be described thus: in situ ABPP assay in PREPL-transfected Neuro2A cells. The format is cell-based. Conditions: 50 μM inhibitor in media. The essentials: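 Neuro2A cells plated at 1.5 × 10^6 per well and transfected next day with mouse PREPL plasmid by lipofection. Two days later, medium replaced with medium containing test compound for 1.5 h. Cell-permeable FP-alkyne then added (10 μM final) for 1 h. Cells PBS-washed, scraped, lysed by 7 freeze-thaw cycles and spun at 20,000 x g. Lysate at 4 mg/ml clicked with rhodamine-azide/TCEP/ligand/CuSO4 for 1 h, then resolved by SDS-PAGE.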

The target of series [5] is T1, PREPL. The series can be described thus: gel-based ABPP IC50 determination with recombinant PREPL and FP-Rh. Type of series: biochemical.
In the next series the target is PEP (Mus musculus, UniProt Q9QUR6). The series can be described thus: PEP selectivity assay. Type of series: biochemical. The following applies: 20 μM inhibitor; >20% reduction in PEP activity = cross-reactive.

Entries after “also recorded” stand apart in the source; their conditions may differ.

T1 sequence (Q8C167 88-725): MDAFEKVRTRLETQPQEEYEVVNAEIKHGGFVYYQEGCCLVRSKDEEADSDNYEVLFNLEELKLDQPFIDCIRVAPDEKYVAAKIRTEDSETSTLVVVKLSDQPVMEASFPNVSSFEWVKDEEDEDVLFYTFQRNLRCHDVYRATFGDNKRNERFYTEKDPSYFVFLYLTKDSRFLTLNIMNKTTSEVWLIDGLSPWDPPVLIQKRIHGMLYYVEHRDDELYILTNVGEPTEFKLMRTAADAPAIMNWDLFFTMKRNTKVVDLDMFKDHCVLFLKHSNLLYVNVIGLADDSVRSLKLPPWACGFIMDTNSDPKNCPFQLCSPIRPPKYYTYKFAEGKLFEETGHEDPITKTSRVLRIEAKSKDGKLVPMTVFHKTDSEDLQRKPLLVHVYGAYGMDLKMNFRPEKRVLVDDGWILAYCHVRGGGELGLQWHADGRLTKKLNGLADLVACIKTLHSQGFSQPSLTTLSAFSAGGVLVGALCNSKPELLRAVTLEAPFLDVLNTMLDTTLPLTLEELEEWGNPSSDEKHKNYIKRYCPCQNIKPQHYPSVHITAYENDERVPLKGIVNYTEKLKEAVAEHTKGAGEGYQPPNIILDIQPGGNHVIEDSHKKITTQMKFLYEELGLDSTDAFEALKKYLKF
PEP, sequence (Q9QUR6 whole entry): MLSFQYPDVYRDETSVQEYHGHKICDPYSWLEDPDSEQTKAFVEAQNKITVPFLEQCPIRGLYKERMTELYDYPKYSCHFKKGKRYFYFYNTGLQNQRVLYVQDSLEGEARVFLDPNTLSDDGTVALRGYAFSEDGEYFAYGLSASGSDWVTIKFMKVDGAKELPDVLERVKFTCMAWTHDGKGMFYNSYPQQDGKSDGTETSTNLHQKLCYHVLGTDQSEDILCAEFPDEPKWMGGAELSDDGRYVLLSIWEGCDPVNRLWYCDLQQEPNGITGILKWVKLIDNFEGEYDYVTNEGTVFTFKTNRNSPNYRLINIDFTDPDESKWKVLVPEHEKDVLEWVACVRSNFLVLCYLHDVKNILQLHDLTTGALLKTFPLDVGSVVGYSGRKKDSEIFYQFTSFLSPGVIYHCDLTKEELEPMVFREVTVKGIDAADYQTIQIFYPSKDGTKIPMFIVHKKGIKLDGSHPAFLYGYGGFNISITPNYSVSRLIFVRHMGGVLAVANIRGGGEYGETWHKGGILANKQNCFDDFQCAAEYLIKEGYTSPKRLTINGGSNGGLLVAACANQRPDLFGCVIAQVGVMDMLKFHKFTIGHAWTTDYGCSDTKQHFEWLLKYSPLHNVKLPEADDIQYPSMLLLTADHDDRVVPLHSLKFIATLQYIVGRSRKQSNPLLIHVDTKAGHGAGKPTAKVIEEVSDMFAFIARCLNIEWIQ

`CC(C)Cc1[nH]c(=O)c(C#N)c2c1CCC2` [compound 8, 1-isobutyl-3-oxo-3,5,6,7-tetrahydro-2H-cyclopenta[c]pyridine-4-carbonitrile]: on PREPL [1], the “inhibition of MUGB breakdown by PREPL” value was “inhibited breakdown of MUGB by PREPL”. For the same compound, the “inhibition of PREPL in complex (brain) proteome” value on PREPL [2] is reported as “able to inhibit PREPL in a complex proteome; also recorded: most potent carbonitrile inhibitor in the brain proteome ABPP assay; also recorded: selectively inhibit PREPL in brain proteomes”. Moreover, the “presence in brain / crossing of blood-brain barrier” value in series [3] is listed as “strong signal; also recorded: able to cross the blood-brain barrier”. Also, the “inhibition of PREPL in cells (in situ)” value on PREPL [4] was “able to cross the cell membrane and inhibit PREPL intracellularly; also recorded: lighter band on the gel”. Besides, the 50% inhibitory concentration (IC50) at PREPL [5] is 3 to 12 µM. Moreover, on PEP, the “crossreactivity against PEP” value is “non-crossreactive”.
